Measurements: article PMC7089137 (Pharmaceutical Chemistry Journal, 2019)
Converted amounts (≈) assume the structure as drawn.

How the values were obtained:
[1] = system: L1210, CEM and HeLa cells; experiment: Cytostatic activity over the three tumor cell lines; format: cell-based
In short: (§1)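 Each well is seeded with (5–7.5) × 10^4 tumor cells and exposed to test compound at 100, 20, 4, 0.8, 0.16 and 0.032 μg/mL (5-fold dilutions). Cells grow at 37°C in humidified CO2: 48 h for murine L1210, 72 h for human CEM and HeLa. They are then counted with a Coulter counter. IC50 is the concentration halving proliferation, reported as mean ± SD of at least two to three independent experiments. Cisplatin is the reference.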

Vaccina virus = experiment: microbe, parasite or virus in culture; format: cell-based, vaccinia virus Lederle strain; conditions: Orthopoxvirus vaccinia, HEL, read-out: EC50 Vaccina virus
Sindbis virus = experiment: Inhibition of virus-induced cytopathicity, Sindbis virus in Vero; format: cell-based; conditions: Vero cell cultures
Reo virus-1 = experiment: Inhibition of virus-induced cytopathicity, reovirus-1 in Vero; format: cell-based; conditions: Vero cell cultures
Punta Toro virus = experiment: Inhibition of virus-induced cytopathicity, Punta Toro virus in Vero; format: cell-based; conditions: Vero cell cultures
[2] = system: human cervix carcinoma HeLa cells; experiment: Cytostatic assay, inhibition of HeLa cell proliferation; format: cell-based; conditions: 72 h, read-out: IC50 HeLa
In short: as §1

Para influenza-3 virus = experiment: Inhibition of virus-induced cytopathicity, parainfluenza-3 virus in Vero; format: cell-based

With `N#Cc1ccc(NC(=S)NN=Cc2ccccc2)cc1` [Ia, 2-Benzylidene-N-(4-cyanophenyl)hydrazinecarbothioamide] the “cytostatic activity (in words)” value ([1]; tumor cell lines L1210, CEM, HeLa) was “did not show cytostatic activity”.

`CSc1ccc(NC(=S)NN)cc1` [II, N-(4-methylsulfanylphenyl)hydrazinecarbothioamide] gave an EC50 (Vaccina virus) of 45 to 50 µg/mL (≈ 211 to 234 µM).

For `N#Cc1ccc(NC(=S)NN=Cc2ccc(N(CCCl)CCCl)cc2)cc1` [Ig, 2-{4-[Bis(2-chloroethyl)amino]benzylidene}-N-(4-cyanophenyl)hydrazinecarbo thioamide], the “inhibitory activity against Sindbis virus (in words)” value (Sindbis virus) was “no inhibitory activity”, the IC50 ([1]; read-out: IC50 cytostatic activity) was 0.3 to 2.5 µg/mL (≈ 0.714 to 5.95 µM) and the “inhibitory activity against reovirus-1 (in words)” value (Reo virus-1) was “no inhibitory activity”. The “inhibitory activity against Punta Toro virus (in words)” value (Punta Toro virus) was “no inhibitory activity”, the IC50 [2] was 0.3 µg/mL (≈ 0.714 µM) and the “inhibitory activity against parainfluenza virus-3 (in words)” value (Para influenza-3 virus) was “no inhibitory activity”.

`N#Cc1ccc(NC(=S)NN)cc1` [I, N-(4-cyanophenyl)hydrazinecarbothioamide] gave an EC50 (Vaccina virus) of 45 to 50 µg/mL (≈ 234 to 260 µM).
